Reference: ChEMBL document CHEMBL1143742, “An antifungal agent inhibits an aminoacyl-tRNA synthetase by trapping tRNA in the editing site” (Science, 2007)
In brackets after ≈: the same amount, converted by molar mass. Activity calls are given as the source filed them. The rule behind the calls is not given here.

Assays:
[1] = target: T1, Leucine--tRNA ligase, cytoplasmic (Saccharomyces cerevisiae S288c, UniProt P26637); test: Inhibition of Saccharomyces cerevisiae cytoplasmic leucyl-tRNA synthetase assessed as tRNA amino-acylation
T1 sequence (P26637 whole entry): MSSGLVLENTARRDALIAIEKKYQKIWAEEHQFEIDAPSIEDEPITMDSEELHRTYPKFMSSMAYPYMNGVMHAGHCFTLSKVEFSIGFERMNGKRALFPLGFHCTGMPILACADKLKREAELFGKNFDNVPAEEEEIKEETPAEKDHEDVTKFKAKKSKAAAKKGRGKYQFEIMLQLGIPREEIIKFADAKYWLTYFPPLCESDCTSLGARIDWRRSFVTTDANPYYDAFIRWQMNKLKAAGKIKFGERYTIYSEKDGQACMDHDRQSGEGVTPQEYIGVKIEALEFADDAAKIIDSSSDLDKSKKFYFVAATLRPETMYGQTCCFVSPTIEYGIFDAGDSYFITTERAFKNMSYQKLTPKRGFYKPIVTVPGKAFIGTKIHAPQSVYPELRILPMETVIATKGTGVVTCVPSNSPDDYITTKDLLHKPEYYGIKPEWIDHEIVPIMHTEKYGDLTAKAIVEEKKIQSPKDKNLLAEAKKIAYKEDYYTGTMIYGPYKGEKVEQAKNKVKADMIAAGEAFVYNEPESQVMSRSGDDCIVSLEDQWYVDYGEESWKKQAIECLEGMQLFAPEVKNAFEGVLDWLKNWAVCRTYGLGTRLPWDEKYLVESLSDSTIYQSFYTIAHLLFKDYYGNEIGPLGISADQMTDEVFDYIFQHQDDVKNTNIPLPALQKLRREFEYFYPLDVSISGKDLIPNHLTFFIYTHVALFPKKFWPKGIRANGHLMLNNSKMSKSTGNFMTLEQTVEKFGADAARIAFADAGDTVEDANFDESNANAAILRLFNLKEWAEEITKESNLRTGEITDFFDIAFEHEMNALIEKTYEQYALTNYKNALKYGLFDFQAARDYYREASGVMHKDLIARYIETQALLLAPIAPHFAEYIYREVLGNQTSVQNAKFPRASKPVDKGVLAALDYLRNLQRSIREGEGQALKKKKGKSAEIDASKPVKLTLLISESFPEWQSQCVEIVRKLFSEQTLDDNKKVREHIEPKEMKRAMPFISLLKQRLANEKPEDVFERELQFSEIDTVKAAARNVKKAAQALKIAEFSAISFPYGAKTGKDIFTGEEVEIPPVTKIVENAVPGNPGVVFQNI
How it was run: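 Recombinant N-terminal His6-tagged yeast Cdc60p (2 nM) in 50 mM HEPES-KOH pH 8.0, 30 mM MgCl2, 30 mM KCl, 0.02% BSA, 1 mM DTT, 20 µM [14C]leucine, 0.2 mg/mL brewer's yeast tRNA at 30°C. Enzyme preincubated 20 min with compound, tRNA and leucine; started with 4 mM ATP. Timed aliquots TCA-precipitated on nitrocellulose filters and counted by scintillation; triplicates.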

[2] = test system: Saccharomyces cerevisiae; test: Antimicrobial activity against Saccharomyces cerevisiae in synthetic defined media without leucine; type: functional
[3] = test system: Malassezia furfur; test: Antifungal activity against Malassezia furfur ATCC 44344; type: functional
[4] = test system: Saccharomyces cerevisiae; test: Antimicrobial activity against AN2690-resistant Saccharomyces cerevisiae ANA322 with CDC60 C326F mutation; type: functional
[5] = test system: Alternaria alternata; test: Antifungal activity against Alternaria alternata ATCC 6663; type: functional
[6] = test system: Trichophyton rubrum; test: Antifungal activity against Trichophyton rubrum ATCC 18759; type: functional
[7] = test system: Candida albicans; test: Antifungal activity against Candida albicans ATCC 90028; type: functional
[8] = test system: Saccharomyces cerevisiae; test: Antimicrobial activity against AN2690-resistant Saccharomyces cerevisiae ANA327 with CDC60 T314M mutation; type: functional
[9] = test system: Microsporum audouinii; test: Antifungal activity against Microsporum audouinii ATCC 42558; type: functional
[10] = test system: Cladosporium cladosporioides; test: Antifungal activity against Cladosporium cladosporioides ATCC 16022; type: functional
[11] = test system: Nakaseomyces glabratus; test: Antifungal activity against Candida glabrata ATCC 90030; type: functional
[12] = target: T1, Leucine--tRNA ligase, cytoplasmic; test: Inhibition of Saccharomyces cerevisiae cytoplasmic leucyl-tRNA synthetase after 20 mins
How it was run: (§1)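 His6-tagged yeast Cdc60p (LeuRS) expressed in E. coli Rosetta 2(DE3), used at 2 nM. Buffer 50 mM HEPES-KOH pH 8.0, 30 mM MgCl2, 30 mM KCl, 20 µM [14C]leucine, 0.2 mg/mL brewer's yeast tRNA, 0.02% BSA, 1 mM DTT, 30 °C. TCA-precipitated Leu-tRNA counted. Ki from Lineweaver-Burk y-intercepts replotted against inhibitor.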

[13] = test system: Aspergillus fumigatus; test: Antifungal activity against Aspergillus fumigatus ATCC 13073; type: functional
[14] = test system: Trichophyton benhamiae; test: Antifungal activity against Trichophyton mentagrophytes ATCC 28185; type: functional, Arthroderma benhamiae
[15] = test system: Fusarium solani; test: Antifungal activity against Fusarium solani ATCC 36031; type: functional
[16] = test system: Malassezia pachydermatis; test: Antifungal activity against Malassezia pachydermatis ATCC 96746; type: functional
[17] = test system: Penicillium chrysogenum; test: Antifungal activity against Penicillium chrysogenum ATCC 10108; type: functional
[18] = test system: Candida tropicalis; test: Antifungal activity against Candida tropicalis ATCC 13803; type: functional
[19] = test system: Pichia kudriavzevii; test: Antifungal activity against Candida krusei ATCC 44507; type: functional
[20] = test system: Saccharomyces cerevisiae; test: Antimicrobial activity against AN2690-resistant Saccharomyces cerevisiae ANA324 with CDC60 C326R mutation; type: functional
[21] = target: T1, Leucine--tRNA ligase, cytoplasmic; test: Binding affinity to Saccharomyces cerevisiae cytoplasmic leucyl-tRNA synthetase in presence of AMP
How it was run: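 Equilibrium dialysis across a 5 kDa membrane in 50 mM HEPES-KOH pH 8.0, 30 mM MgCl2, 30 mM KCl. Both sides counted in triplicate by scintillation, bound = side B minus side A. Kd from Scatchard plot.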

[22] = test system: Saccharomyces cerevisiae; test: Antimicrobial activity against AN2690-resistant Saccharomyces cerevisiae ANA358 with CDC60 S416L mutation; type: functional
[23] = test system: Cryptococcus neoformans; test: Antifungal activity against Cryptococcus neoformans F285; type: functional
[24] = test system: Saccharomyces cerevisiae; test: Antimicrobial activity against AN2690-resistant Saccharomyces cerevisiae ANA320 with CDC60 N415D mutation; type: functional
[25] = test system: Nannizzia gypsea; test: Antifungal activity against Microsporum gypseum ATCC 24103; type: functional
[26] = test system: Saccharomyces cerevisiae; test: Antimicrobial activity against AN2690-resistant Saccharomyces cerevisiae ANA326 with CDC60 L315V mutation; type: functional
[27] = target: T1, Leucine--tRNA ligase, cytoplasmic; test: Inhibition of Saccharomyces cerevisiae cytoplasmic leucyl-tRNA synthetase after 2 mins; how it was run: as §1
[28] = test system: Saccharomyces cerevisiae; test: Antimicrobial activity against AN2690-resistant Saccharomyces cerevisiae ANA323 with CDC60 G405V mutation; type: functional
[29] = test system: Epidermophyton floccosum; test: Antifungal activity against Epidermophyton floccosum ATCC 525066; type: functional
[30] = test system: Saccharomyces cerevisiae; test: Antimicrobial activity against Saccharomyces cerevisiae ATCC 201388; type: functional
[31] = Antifungal activity against Rhizopus microsporus ATCC 66276; type: functional
[32] = test system: Saccharomyces cerevisiae; test: Antimicrobial activity against AN2690-resistant Saccharomyces cerevisiae ANA360 with CDC60 T319I mutation; type: functional
[33] = test system: Saccharomyces cerevisiae; test: Inhibition of protein synthesis in Saccharomyces cerevisiae S288C after 15 mins; type: functional, organism-based
How it was run: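 Mid-log S. cerevisiae S288C in SDM lacking leucine, given 0.25 µCi [14C]leucine plus compound over a range of concentrations. 15 min at 30 °C, then cold 10% TCA for 15 min at 4 °C. Precipitate filtered, washed with 5% TCA and scintillation-counted. Percent incorporation relative to untreated cells. Run twice and averaged.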

[34] = test system: Saccharomyces cerevisiae; test: Antimicrobial activity against AN2690-resistant Saccharomyces cerevisiae ANA321 with CDC60 R316I mutation; type: functional

OB1OCCc2cc(F)ccc21
IC50 [1]: 96 µM

Cc1cc(F)ccc1B(O)O
IC50 [1]: > 100 µM

O=C1OCc2cc(F)ccc21
IC50 [1]: > 100 µM

OC1OCc2cc(F)ccc21 (stereo not drawn)
IC50 [1]: > 100 µM

OB(O)c1ccc(F)cc1
IC50 [1]: > 100 µM

COCc1cc(F)ccc1B(O)O
IC50 [1]: > 100 µM

C[C@@H]1[C@H](O)[C@@H](C)/C=C/C=C/C=C/C=C/C=C/C=C/C=C/[C@H](O[C@@H]2O[C@H](C)[C@@H](O)[C@H](N)[C@@H]2O)C[C@@H]2O[C@](O)(C[C@@H](O)C[C@@H](O)[C@H](O)CC[C@@H](O)C[C@@H](O)CC(=O)O[C@H]1C)C[C@H](O)[C@H]2C(=O)O [AMPHOTERICIN B]
MIC [2]: 1 µg/mL (≈ 1.08 µM)

C/C=C/C/C=C/CCC(=O)[C@H]1O[C@H]1C(N)=O [CERULENIN]
MIC [2]: 0.5 µg/mL (≈ 2.24 µM)

C[C@@H]1C[C@@H]([C@H](O)CC2CC(=O)NC(=O)C2)C(=O)[C@@H](C)C1 [CYCLOHEXIMIDE]
MIC [2]: 0.5 µg/mL (≈ 1.78 µM)

OB1OCc2cc(F)ccc21 [TAVABOROLE]
MIC [3]: 1 µg/mL (≈ 6.58 µM) | MIC [4]: 16 µg/mL (≈ 105 µM) | MIC [5]: 0.5 µg/mL (≈ 3.29 µM) | MIC [6]: 2 µg/mL (≈ 13.2 µM) | MIC [7]: 0.5 µg/mL (≈ 3.29 µM) | MIC [8]: 32 µg/mL (≈ 211 µM) | MIC [2]: 0.06 µg/mL (≈ 0.395 µM) | MIC [9]: 2 µg/mL (≈ 13.2 µM) | MIC [10]: 0.5 µg/mL (≈ 3.29 µM) | MIC [11]: ≤ 0.125 µg/mL | Ki [12]: 1.85 µM | MIC [13]: 0.25 µg/mL (≈ 1.65 µM) | MIC [14]: 2 µg/mL (≈ 13.2 µM) | MIC [15]: 2 µg/mL (≈ 13.2 µM) | MIC [16]: 1 µg/mL (≈ 6.58 µM) | MIC [17]: 2 µg/mL (≈ 13.2 µM) | MIC [18]: 0.25 µg/mL (≈ 1.65 µM) | MIC [19]: 1 µg/mL (≈ 6.58 µM) | MIC [20]: 16 µg/mL (≈ 105 µM) | Kd [21]: 20.8 µM | MIC [22]: 32 µg/mL (≈ 211 µM) | MIC [23]: 0.25 µg/mL (≈ 1.65 µM) | MIC [24]: 4 µg/mL (≈ 26.3 µM) | IC50 [1]: 2.1 µM | MIC [25]: 2 µg/mL (≈ 13.2 µM) | MIC [26]: 16 µg/mL (≈ 105 µM) | Ki [27]: 31.4 µM | MIC [28]: 16 µg/mL (≈ 105 µM) | MIC [29]: 1 µg/mL (≈ 6.58 µM) | MIC [30]: 0.125 µg/mL (≈ 0.823 µM) | MIC [31]: 2 µg/mL (≈ 13.2 µM) | MIC [32]: 32 µg/mL (≈ 211 µM) | Activity [33]: Active | MIC [34]: 16 µg/mL (≈ 105 µM)
